Measurements reported in ChEMBL document CHEMBL1132157 (J Med Chem, 1999).

What was measured:
[1] = molecular target: T1, 5-hydroxytryptamine receptor 1D (Homo sapiens, UniProt P28221); assay: Binding affinity at human cloned 5-hydroxytryptamine 1D receptor stably expressed in CHO cells by [3H]5-HT displacement.; assay type: cell-based
Outline: (§1)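 Membranes from thawed CHO cells with human 5-HT1B or 5-HT1D, washed in 50 mM Tris-HCl pH 7.7, preincubated 10 min at 37 °C to remove endogenous 5-HT. Buffer holds 0.1% ascorbate, 10 μM pargyline and 4 mM CaCl2. Uses 2.0 nM [3H]5-HT, 30 min at 37 °C; 10 μM 5-HT defines nonspecific binding. Filtration; IC50 by nonlinear regression; duplicates, 2–5 occasions.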

[2] = Ratio of IC50 for human 5-HT1B to human 5-HT1D receptors
[3] = molecular target: T2, 5-hydroxytryptamine receptor 1B (Homo sapiens, UniProt P28222); assay: Binding affinity at cloned human 5-hydroxytryptamine 1B receptor stably expressed in CHO cells by [3H]5-HT displacement.; assay type: cell-based
[4] = molecular target: T1, 5-hydroxytryptamine receptor 1D; assay: Maximum stimulation of [35S]GTP-gamma-S, binding in CHO cells expressing human 5-HT-1d relative to 5-HT; assay type: functional, cell-based
Outline: (§2)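 Membranes from thawed CHO cells with human 5-HT1D, prepared in ice-cold 20 mM Hepes/EDTA at pH 7.4, spun at 40000g. Assay buffer: 100 mM NaCl, 10 mM MgCl2, 0.1% ascorbate, 10 μM pargyline. GDP 100 μM plus drug, 20 min at 30 °C, then ice 15 min. Then 100 pM [35S]GTPγS, 30 min at 30 °C, filtration. Emax is taken as % of maximal 5-HT response; duplicates, 2–5 occasions.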

[5] = molecular target: T1, 5-hydroxytryptamine receptor 1D; assay: Agonist-induced [35S]- GTPgammaS binding in CHO cells stably transfected with 5-hydroxytryptamine 1D receptor; assay type: cell-based; outline: as §2
[6] = molecular target: T2, 5-hydroxytryptamine receptor 1B; assay: Displacement of [3H]5-HT binding to cloned 5-hydroxytryptamine 1B receptor stably expressed in CHO cells; assay type: cell-based; outline: as §1
[7] = molecular target: T1, 5-hydroxytryptamine receptor 1D; assay: Displacement of [3H]5-HT binding to cloned human 5-hydroxytryptamine 1D receptor stably expressed in CHO cells; assay type: cell-based; outline: as §1

T1 sequence (P28221 whole entry): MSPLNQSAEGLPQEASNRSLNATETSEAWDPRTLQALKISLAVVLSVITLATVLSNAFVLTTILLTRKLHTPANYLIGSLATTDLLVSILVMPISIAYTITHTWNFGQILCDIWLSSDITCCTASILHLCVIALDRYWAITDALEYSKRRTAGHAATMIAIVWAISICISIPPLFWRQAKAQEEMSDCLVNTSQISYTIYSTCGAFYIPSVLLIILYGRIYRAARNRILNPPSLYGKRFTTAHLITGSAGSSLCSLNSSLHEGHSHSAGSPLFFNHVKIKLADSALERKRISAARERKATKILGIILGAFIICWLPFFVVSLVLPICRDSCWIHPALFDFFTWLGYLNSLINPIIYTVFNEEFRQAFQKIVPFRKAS
T2 sequence (P28222 whole entry): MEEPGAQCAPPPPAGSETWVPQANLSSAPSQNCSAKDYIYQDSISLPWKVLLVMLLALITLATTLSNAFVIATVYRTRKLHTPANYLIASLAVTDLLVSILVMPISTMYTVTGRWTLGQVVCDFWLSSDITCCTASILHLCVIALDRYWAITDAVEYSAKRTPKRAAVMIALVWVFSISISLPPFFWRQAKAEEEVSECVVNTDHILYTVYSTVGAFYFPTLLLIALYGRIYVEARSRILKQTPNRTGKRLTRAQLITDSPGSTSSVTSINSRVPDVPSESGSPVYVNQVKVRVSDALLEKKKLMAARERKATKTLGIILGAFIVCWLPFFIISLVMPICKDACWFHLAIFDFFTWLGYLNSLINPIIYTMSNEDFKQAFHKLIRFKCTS

Row | Structure (SMILES) | IC50 [1] [nM] | Selectivity [2] | IC50 [3] [nM] | Efficacy [4] [%] | EC50 [5] [nM] | IC50 [6] [nM] | IC50 [7] [nM]
1 | CN(C1CCN(CCCc2c[nH]c3ccc(-n4cnnc4)cc23)CC1)[C@H](CO)c1ccccc1 | 4.3 | 17 | 71 | – | – | – | –
2 | C[C@@H](NC1CCN(CCCc2c[nH]c3ccc(-n4cnnc4)cc23)CC1)C(=O)Nc1ccccc1 | 7.6 | 11 | 85 | 61 | 15 | – | –
3 | OC[C@H](Cc1ccccc1)NC1CCN(CCCc2c[nH]c3ccc(-n4cnnc4)cc23)CC1 | 2.1 | 67 | 140 | 76 | 3.6 | – | –
4 | CC(=O)Nc1ccc(CNC2CCN(CCCc3c[nH]c4ccc(-n5cnnc5)cc34)CC2)cc1 | – | 15 | – | 75 | 5 | 45 | 3
5 | COC[C@H](NC1CCN(CCCc2c[nH]c3ccc(-n4cnnc4)cc23)CC1)c1ccccc1 | 3 | 70 | 210 | 93 | 0.9 | – | –
6 | OC[C@@H](NC1CCN(CCCc2c[nH]c3ccc(-n4cnnc4)cc23)CC1)c1ccccc1 | 3.5 | 46 | 160 | 67 | 2.6 | – | –
7 | CC(CO)(NC1CCN(CCCc2c[nH]c3ccc(-n4cnnc4)cc23)CC1)c1ccccc1 (stereo not given) | 5.2 | 19 | 98 | 59 | 3.4 | – | –
8 | C[C@@H](O)[C@H](NC1CCN(CCCc2c[nH]c3ccc(-n4cnnc4)cc23)CC1)c1ccccc1 | – | 53 | – | 85 | 1 | 48 | 0.9
9 | O=S(=O)(NCC1CCN(CCCc2c[nH]c3ccc(-n4cnnc4)cc23)CC1)c1ccccc1 | – | 10 | – | 73 | 12 | 60 | 6.2
10 | C[C@H](NC1CCN(CCCc2c[nH]c3ccc(-n4cnnc4)cc23)CC1)c1ccccc1 | 0.6 | 160 | 95 | 76 | 12 | – | –
11 | C[C@@H](NC1CCN(CCCc2c[nH]c3ccc(-n4ccnc4)cc23)CC1)c1ccccc1 | – | 26 | – | 65 | 6.2 | 110 | 4.2
12 | CC(NC1CCN(CCCc2c[nH]c3ccc(-n4cnnc4)cc23)CC1)c1ccc(F)cc1 (stereo not given) | 1.9 | 120 | 230 | 99 | 0.5 | – | –
13 | CN(Cc1cccs1)C1CCN(CCCc2c[nH]c3ccc(-n4cnnc4)cc23)CC1 | – | 33 | – | 81 | 3.5 | 140 | 4.3
14 | OC[C@H](NC1CCN(CCCc2c[nH]c3ccc(Cn4cncn4)cc23)CC1)c1ccccc1 | – | 57 | – | 76 | 32 | 1300 | 23
15 | C[C@@H](NC1CCN(CCCc2c[nH]c3ccc(-n4cncn4)cc23)CC1)c1ccccc1 | – | 23 | – | 69 | 18 | 420 | 18
16 | OC[C@@H](Cc1ccccc1)NC1CCN(CCCc2c[nH]c3ccc(-n4cnnc4)cc23)CC1 | 8.3 | 12 | 100 | 74 | 14 | – | –
17 | CC(=O)Nc1ccc([C@H](C)NCC2CCN(CCCc3c[nH]c4ccc(-n5cnnc5)cc34)CC2)cc1 | – | 16 | – | 99 | 3 | 9.3 | 0.6

Row | Structure (SMILES) | IC50 [1] [nM] | Selectivity [2] | IC50 [3] [nM] | Efficacy [4] [%] | EC50 [5] [nM] | IC50 [6] [nM] | IC50 [7] [nM]
18 | CN(C1CCN(CCCc2c[nH]c3ccc(-n4cnnc4)cc23)CC1)[C@@H](CO)c1ccccc1 | 4.5 | 47 | 210 | 82 | 10 | – | –
19 | C[C@H](O)[C@H](NC1CCN(CCCc2c[nH]c3ccc(-n4cnnc4)cc23)CC1)c1ccccc1 | – | 20 | – | 81 | 30 | 150 | 7.6
20 | OCCC(NC1CCN(CCCc2c[nH]c3ccc(-n4cnnc4)cc23)CC1)c1ccccc1 (stereo not given) | 5.5 | 27 | 150 | 100 | 5.1 | – | –
21 | c1ccc2c(c1)CCC2NCC1CCN(CCCc2c[nH]c3ccc(-n4cnnc4)cc23)CC1 (stereo not given) | – | 23 | – | 78 | 1.3 | 25 | 1.1
22 | CC(=O)Nc1ccc(CN(C)CC2CCN(CCCc3c[nH]c4ccc(-n5cnnc5)cc34)CC2)cc1 | – | 40 | – | 94 | 2.8 | 24 | 0.6
23 | CN(Cc1ccoc1)C1CCN(CCCc2c[nH]c3ccc(-n4cnnc4)cc23)CC1 | – | 25 | – | 87 | 8.9 | 200 | 8.1
24 | CC(=O)Nc1ccc([C@@H](C)NC2CCN(CCCc3c[nH]c4ccc(-n5cnnc5)cc34)CC2)cc1 | 29 | 12 | 350 | – | – | – | –
25 | CN(Cc1ccsc1)C1CCN(CCCc2c[nH]c3ccc(-n4cnnc4)cc23)CC1 | – | 23 | – | 93 | 4.2 | 35 | 1.5
26 | O[C@@H]1Cc2ccccc2[C@H]1NC1CCN(CCCc2c[nH]c3ccc(-n4cnnc4)cc23)CC1 | – | 32 | – | 75 | 13 | 210 | 6.6
27 | C[C@@H](NC1CCN(CCCc2c[nH]c3ccc(-n4cnnc4)cc23)CC1)[C@@H](O)c1ccccc1 | 12 | 18 | 210 | – | – | – | –
28 | COC[C@H](NC1CCN(CCCc2c[nH]c3ccc(Cn4cncn4)cc23)CC1)c1ccc(F)cc1 | – | 240 | – | 89 | 8.9 | 1200 | 5
29 | OC[C@H](NC1CCN(CCCc2c[nH]c3ccc(-n4cncn4)cc23)CC1)c1ccccc1 | – | 98 | – | 77 | 7.4 | 400 | 4.1
30 | CC#CCN(C)C1CCN(CCCc2c[nH]c3ccc(-n4cnnc4)cc23)CC1 | 9.8 | 8.3 | 81 | – | – | – | –
31 | c1ccc(CNC2CCN(CCCc3c[nH]c4ccc(-n5cnnc5)cc34)CC2)cc1 | – | 26 | – | 76 | 7.6 | 120 | 4.6
32 | c1cc(CNC2CCN(CCCc3c[nH]c4ccc(-n5cnnc5)cc34)CC2)co1 | – | 17 | – | 65 | 7.1 | 78 | 4.5
33 | CS(=O)(=O)NC[C@H](NC1CCN(CCCc2c[nH]c3ccc(-n4cnnc4)cc23)CC1)c1ccccc1 | 15 | 5.2 | 78 | – | – | – | –
